Test results: ChEMBL document CHEMBL2380256, “Discovery of novel Jak2-Stat pathway inhibitors with extended residence time on target” (Bioorg Med Chem Lett, 2013)
Calls of active or inactive are those of the source. The rule behind the calls is not given here.

What was measured:
[1] = Total plasma concentration in nude mouse allografted with mouse Ba/F3 cells expressing JAK2 TEL domain administered as po qd measured at 2 hrs; type: ADME, organism-based, BaF3
How it was run: (§1)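 Female nude mice implanted intravenously with Ba/F3 TEL-JAK2 cells on day 0 and dosed orally on day 10. Total plasma drug concentration was measured at the stated times post-dose, averaged over n = 3 per dose and time point.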

[2] = Growth inhibition of mouse BA/F3 cells transfected with JAK2 TEL domain after 24 hrs by Alamar Blue assay; type: functional; settings: BaF3, 24 h
[3] = Growth inhibition of mouse BA/F3 cells transfected with JAK3 TEL domain after 24 hrs by Alamar Blue assay; type: functional, cell-based; settings: BaF3, 24 h, read-out: GI50
[4] = Total plasma concentration in nude mouse allografted with mouse Ba/F3 cells expressing JAK2 TEL domain administered as po qd measured at 6 hrs; type: ADME, organism-based, BaF3; how it was run: as §1
Mus musculus [5] = experiment: In vivo inhibition of JAK2 TEL domain (unknown origin) transfected in mouse Ba/F3 cells allografted in nude mouse assessed as inhibition of STAT5 phosphorylation at 10 mg/kg, po qd at 2 hrs relative to vehicle-treated control; type: functional; settings: BaF3, 2 h
How it was run: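 Female nude mice implanted intravenously with Ba/F3 TEL-JAK2 cells on day 0 and given a single oral dose on day 10. pStat5 was measured at the stated times post-dose. % inhibition was scaled between vehicle and a control inhibitor as maximum and minimum, with n = 3 per dose and time point, reported as mean ±SD.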

[6] = molecular target: Tyrosine-protein kinase JAK2 (Homo sapiens, UniProt O60674); experiment: Inhibition of JAK2 (unknown origin) using biotinylated TYK2 peptide as substrate after 60 mins
[7] = Intrinsic clearance in rat liver microsomes; type: ADME, Microsome; settings: read-out: CLH
Homo sapiens = species: Homo sapiens; experiment: Free drug level in human; type: ADME, organism-based; settings: in vivo
Mus musculus [8] = species: Mus musculus; settings: BaF3, 10 mg/kg
[9] = molecular target: T1, Tyrosine-protein kinase JAK3 (Homo sapiens, UniProt P52333); experiment: Inhibition of JAK3 (unknown origin) using biotinylated poly-EY peptide as substrate after 60 mins by HTRF assay
T1 sequence (P52333 whole entry): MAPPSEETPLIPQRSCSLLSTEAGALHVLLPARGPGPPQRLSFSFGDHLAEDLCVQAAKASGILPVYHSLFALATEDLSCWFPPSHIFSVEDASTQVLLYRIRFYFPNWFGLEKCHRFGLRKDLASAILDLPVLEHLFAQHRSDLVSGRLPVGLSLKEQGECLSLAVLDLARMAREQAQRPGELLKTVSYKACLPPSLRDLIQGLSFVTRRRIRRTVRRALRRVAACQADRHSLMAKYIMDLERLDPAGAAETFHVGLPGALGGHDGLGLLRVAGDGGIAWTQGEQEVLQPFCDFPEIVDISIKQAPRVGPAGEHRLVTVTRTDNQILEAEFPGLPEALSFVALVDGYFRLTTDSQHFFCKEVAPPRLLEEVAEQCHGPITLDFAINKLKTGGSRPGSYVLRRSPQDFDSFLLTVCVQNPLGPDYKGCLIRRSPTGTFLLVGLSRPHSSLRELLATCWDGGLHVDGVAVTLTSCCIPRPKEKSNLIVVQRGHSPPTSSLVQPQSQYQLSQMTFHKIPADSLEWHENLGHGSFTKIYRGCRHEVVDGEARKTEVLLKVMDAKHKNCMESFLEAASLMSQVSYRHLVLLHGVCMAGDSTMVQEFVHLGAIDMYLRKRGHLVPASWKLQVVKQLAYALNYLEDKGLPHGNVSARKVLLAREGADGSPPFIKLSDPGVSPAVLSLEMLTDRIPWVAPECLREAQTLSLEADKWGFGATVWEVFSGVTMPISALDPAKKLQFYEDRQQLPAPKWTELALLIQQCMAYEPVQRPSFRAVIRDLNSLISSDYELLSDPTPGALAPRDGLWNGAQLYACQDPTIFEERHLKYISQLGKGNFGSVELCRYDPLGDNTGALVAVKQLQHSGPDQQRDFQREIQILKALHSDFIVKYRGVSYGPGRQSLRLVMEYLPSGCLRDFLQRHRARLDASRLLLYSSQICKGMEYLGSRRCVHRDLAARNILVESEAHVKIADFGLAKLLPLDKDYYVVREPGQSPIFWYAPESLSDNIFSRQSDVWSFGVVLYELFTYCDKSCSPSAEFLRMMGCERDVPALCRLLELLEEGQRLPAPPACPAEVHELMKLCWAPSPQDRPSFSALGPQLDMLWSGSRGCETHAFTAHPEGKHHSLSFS

Chain of Tyrosine-protein kinase JAK2 (O60674 whole entry): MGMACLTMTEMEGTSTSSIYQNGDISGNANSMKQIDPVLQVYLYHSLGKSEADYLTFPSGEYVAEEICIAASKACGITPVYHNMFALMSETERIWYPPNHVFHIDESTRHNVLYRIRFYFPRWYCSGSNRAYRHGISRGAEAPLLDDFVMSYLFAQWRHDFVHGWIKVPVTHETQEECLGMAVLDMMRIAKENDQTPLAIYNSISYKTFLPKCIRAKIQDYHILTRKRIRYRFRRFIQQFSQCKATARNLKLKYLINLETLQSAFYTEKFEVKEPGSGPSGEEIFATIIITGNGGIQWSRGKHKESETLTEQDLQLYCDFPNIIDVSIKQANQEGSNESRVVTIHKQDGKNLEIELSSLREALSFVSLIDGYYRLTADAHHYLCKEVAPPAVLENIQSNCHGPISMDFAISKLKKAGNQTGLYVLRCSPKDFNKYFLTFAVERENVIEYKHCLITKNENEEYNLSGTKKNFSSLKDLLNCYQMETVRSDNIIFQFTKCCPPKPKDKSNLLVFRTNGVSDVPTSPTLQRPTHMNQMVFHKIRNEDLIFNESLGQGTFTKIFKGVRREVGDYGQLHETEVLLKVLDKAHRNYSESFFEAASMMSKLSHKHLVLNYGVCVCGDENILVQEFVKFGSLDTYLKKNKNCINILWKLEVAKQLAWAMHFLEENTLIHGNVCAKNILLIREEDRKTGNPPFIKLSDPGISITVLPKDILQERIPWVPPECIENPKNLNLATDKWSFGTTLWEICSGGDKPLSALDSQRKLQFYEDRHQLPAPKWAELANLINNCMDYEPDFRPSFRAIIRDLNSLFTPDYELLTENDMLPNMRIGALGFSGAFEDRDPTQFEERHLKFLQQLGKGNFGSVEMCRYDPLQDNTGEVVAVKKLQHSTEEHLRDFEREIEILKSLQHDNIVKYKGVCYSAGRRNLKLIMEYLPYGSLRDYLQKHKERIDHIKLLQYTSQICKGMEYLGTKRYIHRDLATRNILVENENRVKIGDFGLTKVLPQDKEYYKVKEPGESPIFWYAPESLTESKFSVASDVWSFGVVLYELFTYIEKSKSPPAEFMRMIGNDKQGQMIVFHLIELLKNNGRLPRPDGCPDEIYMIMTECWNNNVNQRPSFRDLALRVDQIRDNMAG

Work on `Cc1cnc(Nc2nc(N[C@@H](C)c3ncc(F)cn3)c(F)c(N3CCOCC3)n2)s1` yielded a concentration at 2 h [1] of 463 ng/mL, a GI50 [2] of 30 nM and a GI50 [3] of 2700 nM. For the same molecule, the concentration at 6 h [4] was 185 ng/mL, the inhibition in vivo at 10 mg/kg (Mus musculus [5]) was 50% and the IC50 [6] was 20 nM. The microsomal CLint [7] was 82 µL/min/mg, the “Drug uptake(free)” value (Homo sapiens) was 3% and the inhibition (Mus musculus [8]) was “inactive”. The IC50 [9] was 16400 nM.
